Measurements: ChEMBL document CHEMBL4316598, “Synthesis, antiproliferative and apoptosis induction potential activities of novel bis(indolyl)hydrazide-hydrazone derivatives” (Bioorg Med Chem, 2019)
Activity calls are given as the source filed them. No cut-off for these calls is given here.

Columns and labels:
Detroit 562 = assay: Cytotoxicity against human Detroit 562 cells assessed as reduction in cell viability after 4 hrs by MTT assay; assay type: functional, cell-based
MCF7 [1] = assay: Induction of apoptosis in human MCF7 cells assessed as effect on Mcl-1 long level at 1 to 3 uM after 24 hrs by Western blot analysis; assay type: functional, cell-based
Outline: (§1)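 Cells were treated at 1, 3 and 5 µM for 24 h at 37 °C. Lysis was in ice-cold Triton X-100 buffer with protease and phosphatase inhibitors; nuclear proteins were extracted separately. Protein was quantified by BCA. Lysates were separated by electrophoresis, transferred to nitrocellulose and blocked in non-fat milk for 1 h. Primary antibody was applied overnight at 4 °C and secondary for 1 h at 28 °C. Detection was by enhanced chemiluminescence.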

Homo sapiens = species: Homo sapiens; assay: (§2) Cytotoxicity against human SW680 cells assessed as reduction in cell viability after 4 hrs by MTT assay; assay type: functional, cell-based
[2] = as §2; assay type: functional, cell-based
MCF7 [3] = assay: Induction of apoptosis in human MCF7 cells assessed as early apoptotic cells at 1 uM after 8 hrs by annexin-V FITC/propidium iodide staining based flow cytometric analysis relative to control; assay type: functional
Outline: (§3)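 Cells were grown in DMEM with 10% heat-inactivated FBS at 37 °C and 5% CO₂, then plated at 500,000 cells/well in 24-well plates. They were treated from a DMSO stock (DMSO ≤0.1%) for 8, 12 or 16 h. After a PBS wash, cells were resuspended in binding buffer (10 mM HEPES pH 7.4, 2.5 mM CaCl₂, 140 mM NaCl, 0.1% BSA), stained 40 min with FITC-annexin V, then with PI, and run on the flow cytometer immediately. Values are the mean of three independent experiments.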

[4] = biological target: T1, Mitogen-activated protein kinase; ERK1/ERK2 (Homo sapiens) (UniProt P27361+P28482); assay: Activation of ERK1/2 phosphorylation in human HeLa cells assessed as increase in ratio of phosphorylated ERK1/2 to total ERK1/2 level at 5 uM by ELISA; assay type: cell-based
T1 sequence (P27361 whole entry, looked up): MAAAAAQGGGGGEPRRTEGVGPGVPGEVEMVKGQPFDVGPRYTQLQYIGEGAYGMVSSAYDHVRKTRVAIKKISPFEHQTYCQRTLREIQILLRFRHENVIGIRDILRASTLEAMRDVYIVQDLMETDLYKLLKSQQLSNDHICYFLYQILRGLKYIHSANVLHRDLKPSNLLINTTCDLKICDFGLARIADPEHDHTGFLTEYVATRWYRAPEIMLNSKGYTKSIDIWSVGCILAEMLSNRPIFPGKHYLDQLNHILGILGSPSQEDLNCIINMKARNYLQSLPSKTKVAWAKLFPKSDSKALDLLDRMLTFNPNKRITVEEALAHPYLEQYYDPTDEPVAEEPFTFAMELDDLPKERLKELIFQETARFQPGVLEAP
T1 sequence (P28482 whole entry, looked up): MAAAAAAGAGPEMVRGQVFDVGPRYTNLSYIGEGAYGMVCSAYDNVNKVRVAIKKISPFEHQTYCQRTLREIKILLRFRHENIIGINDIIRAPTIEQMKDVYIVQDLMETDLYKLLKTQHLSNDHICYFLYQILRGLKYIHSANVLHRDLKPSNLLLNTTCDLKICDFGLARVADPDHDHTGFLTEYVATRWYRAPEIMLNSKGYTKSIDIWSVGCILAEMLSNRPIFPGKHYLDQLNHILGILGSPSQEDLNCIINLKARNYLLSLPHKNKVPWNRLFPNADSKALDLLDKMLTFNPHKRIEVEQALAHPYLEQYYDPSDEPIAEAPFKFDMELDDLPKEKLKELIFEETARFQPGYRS
Outline: (§4)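 Cell-based ELISA: HeLa or MCF-7 cells (20×10^3/well) grown overnight at 37 °C, 5% CO2, treated with 5 μM, then fixed and blocked. Probed with rabbit anti-total and anti-phospho P38, JNK or ERK1/2 (1:100), then HRP anti-rabbit IgG. Result is the phospho/total ratio; inhibitor arms use […], […] or SP600125. n=3.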

HeLa [5] = assay: Induction of nitric oxide production in human HeLa cells at 5 uM measured over 8 hrs by Griess reaction based assay relative to control; assay type: functional
Outline: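 Cells seeded at 2×10^6 cells/well for 12 h, then exposed to 1, 5 and 10 μM compound for 8 h at 37 °C. Culture supernatant mixed with Griess reagent (0.002% N-1-naphthyl-ethylenediamine dihydrochloride, 0.5% sulfanilic acid, 14% glacial acetic acid). Nitrite read by absorbance at 550 nm and compared with vehicle group.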

MCF7 [6] = assay: Induction of caspase-dependent apoptosis in human MCF7 cells assessed as activation of caspase-7 at 1 to 3 uM after 24 hrs by Western blot analysis; assay type: functional, cell-based; outline: as §1
HeLa [7] = assay: Induction of apoptosis in human HeLa cells assessed as early apoptotic cells at 1 uM after 8 hrs by annexin-V FITC/propidium iodide staining based flow cytometric analysis relative to control; assay type: functional; outline: as §3
MCF7 [8] = assay: Induction of apoptosis in human MCF7 cells assessed as early apoptotic cells at 1 uM after 12 hrs by annexin-V FITC/propidium iodide staining based flow cytometric analysis relative to control; assay type: functional; outline: as §3
MCF7 [9] = assay: Induction of apoptosis in human MCF7 cells assessed as up-regulation of acetylated p53 level at 5 uM after 24 hrs by sandwich ELISA; assay type: functional, cell-based
Outline: (§5)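 Cells were treated at 5 µM for 12, 24 and 48 h. Lysis was in ice-cold lysis buffer with 1 mM PMSF (5 min on ice), followed by three freeze-thaw cycles and a 10 min spin at 4 °C. Acetylated and total p53 were measured in the supernatant by kit sandwich ELISA, read at 450 nm. The control index is sample absorbance divided by that of untreated cells at the same time. Values are mean ± SD of triplicate experiments.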

MCF7 [10] = assay: Induction of caspase-dependent apoptosis in human MCF7 cells assessed as activation of caspase-6 at 1 to 3 uM after 24 hrs by Western blot analysis; assay type: functional, cell-based; outline: as §1
HeLa [11] = assay: Induction of caspase-dependent apoptosis in human HeLa cells assessed as activation of caspase-6 at 1 to 3 uM after 24 hrs by Western blot analysis; assay type: functional, cell-based; outline: as §1
HeLa [12] = assay: Induction of apoptosis in human HeLa cells assessed as necrotic cells at 1 uM after 12 hrs by annexin-V FITC/propidium iodide staining based flow cytometric analysis relative to control; assay type: functional; outline: as §3
HeLa [13] = assay: Induction of apoptosis in human HeLa cells assessed as early apoptotic cells at 1 uM after 12 hrs by annexin-V FITC/propidium iodide staining based flow cytometric analysis relative to control; assay type: functional; outline: as §3
HeLa [14] = assay: Effect on mitochondrial membrane potential in human HeLa cells assessed as shift change at 5 uM after 1 hrs by Rhodamine 123 dye-based fluorescence assay; assay type: functional, cell-based
Outline: (§6)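 Mitochondrial potential: HeLa or MCF-7 cells treated with 5 µM (final) for 1, 2, 4 and 8 h. Rhodamine 123 added, cells incubated 30 min at 37 °C, washed with PBS, and analysed by flow cytometry. Fluorescence histogram shift is compared with control.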

[15] = biological target: c-Jun N-terminal kinase, JNK (Homo sapiens) (UniProt P45983+P53779+P45984); assay: Activation of JNK phosphorylation in human MCF7 cells assessed as increase in ratio of phosphorylated JNK to total JNK level at 5 uM in presence of JNK inhibitor SP600125 by ELISA; assay type: cell-based; outline: as §4
MCF7 [16] = assay: Effect on mitochondrial membrane potential in human MCF7 cells assessed as shift change at 5 uM measured over 4 hrs by Rhodamine 123 dye-based fluorescence assay; assay type: functional, cell-based; outline: as §6
[17] = biological target: T1, Mitogen-activated protein kinase; ERK1/ERK2 (Homo sapiens); assay: Activation of ERK1/2 phosphorylation in human HeLa cells assessed as increase in ratio of phosphorylated ERK1/2 to total ERK1/2 level at 5 uM in presence of ERK1/2 inhibitor PD98059 by ELISA; assay type: cell-based; outline: as §4
MCF7 [18] = assay: Induction of apoptosis in human MCF7 cells assessed as up-regulation of total p53 level at 5 uM after 12 hrs by sandwich ELISA; assay type: functional, cell-based; outline: as §5
MCF7 [19] = assay: Induction of apoptosis in human MCF7 cells assessed as late apoptotic cells at 1 uM after 16 hrs by annexin-V FITC/propidium iodide staining based flow cytometric analysis relative to control; assay type: functional; outline: as §3
HeLa [20] = assay: Induction of caspase-dependent apoptosis in human HeLa cells assessed as activation of caspase-3 at 1 to 3 uM after 24 hrs by Western blot analysis; assay type: functional, cell-based
Outline: (§7)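 Cleaved caspase-3 immunoblot. Cells were exposed at 1, 3 and 5 µM for 24 h at 37 °C, with paclitaxel 3 µM as positive control. Lysis was in ice-cold Triton X-100 buffer, and protein was measured by BCA. Lysates were separated by electrophoresis, transferred to nitrocellulose and blocked in milk. Primary antibody was applied overnight at 4 °C and secondary for 1 h at 28 °C. Detection was by enhanced chemiluminescence.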

MCF7 [21] = assay: Induction of caspase-dependent apoptosis in human MCF7 cells assessed as activation of caspase-3 at 1 to 3 uM after 24 hrs by Western blot analysis; assay type: functional, cell-based; outline: as §7

Q: Which Activity (Detroit 562) does the source give for `Cn1cc(/C=N\NC(=O)c2cn(C)c3ccc(Br)cc23)c2ccccc21` here?
A: The Activity was “Dose-dependent effect”.

Q: What about the IC50 (Detroit 562; Detroit 562, 4 h) of the same compound?
A: Its IC50 is 22.7 µM.

Q: What about the Activity (MCF7 [1]) of the same compound?
A: The Activity was “inactive”.

Q: What about the Activity (Homo sapiens) of the same compound?
A: The Activity was “Dose-dependent effect”.

Q: What about the IC50 [2] of the same compound?
A: Its IC50 is 2.77 µM.

Q: And the Activity (MCF7 [3])?
A: Its Activity is 2.26%.

Q: What about the Activity [4] of the same compound?
A: Its Activity is “Active”.

Q: And the Activity (HeLa [5])?
A: Its Activity is 42.4%.

Q: What about the Activity (MCF7 [6]) of the same compound?
A: The Activity was “inactive”.

Q: And the Activity (HeLa [7])?
A: The Activity was 19.15%.

Q: What about the Activity (MCF7 [8]) of the same compound?
A: Its Activity is 21.18%.

Q: And the Activity (MCF7 [9])?
A: Its Activity is “Active”.

Q: What about the Activity (MCF7 [10]) of the same compound?
A: The Activity was “inactive”.

Q: And the Activity (HeLa [11])?
A: The Activity was “inactive”.

Q: And the Activity (HeLa [12])?
A: The Activity was 0.3%.

Q: And the Activity (HeLa [13])?
A: Its Activity is 33.51%.

Q: And the Activity (HeLa [14])?
A: Its Activity is “Active”.

Q: What about the Activity [15] of the same compound?
A: The Activity was “inactive”.

Q: And the Activity (MCF7 [16])?
A: Its Activity is “Active”.

Q: And the Activity [17]?
A: Its Activity is “inactive”.

Q: And the Activity (MCF7 [18])?
A: Its Activity is “Active”.

Q: What about the Activity (MCF7 [19]) of the same compound?
A: The Activity was 58.43%.

Q: What about the Activity (HeLa [20]) of the same compound?
A: Its Activity is “inactive”.

Q: And the Activity (MCF7 [21])?
A: The Activity was “inactive”.
